Experimental data from ChEMBL document CHEMBL1811760, “Structure-activity relationships of C-17-substituted estratriene-3-O-sulfamates as anticancer agents” (J Med Chem, 2011).
Active and inactive are the calls of the source. No cut-off for these calls is given here.

Columns and labels:
MCF7 = experiment: Antiproliferative activity against estrogen-positive human MCF7 cells; format: functional
HOP-62 = experiment: Growth inhibition of human HOP62 cells; format: functional
HCT-116 = experiment: Growth inhibition of human HCT116 cells; format: functional
SF-539 = experiment: Growth inhibition of human SF539 cells; format: functional
UACC-62 = experiment: Growth inhibition of human UACC62 cells; format: functional
OVCAR-3 = experiment: Growth inhibition of human OVCAR3 cells; format: functional
SN12C = experiment: Growth inhibition of human SN12C cells; format: functional
[1] = Growth inhibition of human NCI60 cells; format: functional
DU-145 = experiment: Antiproliferative activity against human DU145 cells after 96 hrs by WST1 assay; format: functional; conditions: DU-145, 96 h
Method in brief: (§1)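 Cells were grown in RPMI-1640 with 10% FBS at 37 °C in 5% CO2, then seeded at 5000 cells/well. They were exposed to compound at 10^-9–10^-4 M or vehicle for 96 h. Live cells were read by WST-1 and expressed as percent of mean control, from which GI50 was calculated. Runs were done in triplicate.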

MDA-MB-231 = experiment: Antiproliferative activity against estrogen-negative human MDA-MB-231 cells after 96 hrs by WST1 assay; format: functional; conditions: MDA-MB-231, 96 h; method in brief: as §1
[2] = Toxicity in ip dosed athymic nude mouse administered as single dose; format: organism-based; conditions: in vivo
Method in brief: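 Preliminary toxicology run at the NCI in female athymic nude mice. Each mouse received a single ip dose, at doses up to 400 mg/kg. The compound was formulated in 10% DMSO in saline/Tween 80.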

Mus musculus [3] = experiment: Antiangiogenic activity in Matrigel plug implanted C57BL/6J mouse assessed as inhibition of bFGF-induced angiogenesis at 10 mg/kg, po administered 24 hrs after implantation for 4 days measured by FITC-conjugated dextran staining based fluorimetry; format: functional, organism-based; design: dose 10 mg/kg
Method in brief: (§2)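 Female C57BL/6J mice (6–8 weeks) were injected subcutaneously in the flanks with 0.5 mL ice-cold Matrigel plus 500 ng bFGF. Oral dosing in vehicle (10% THF, 90% PG) ran daily for 4 days, starting 24 h after Matrigel. Groups had five mice. FITC-dextran (0.1 mL of 0.25 mg/mL) was given iv and mice killed 20 min later. Plugs were digested in Dispase 16 h at 37 °C, and supernatant fluorescence read at ex 480/em 520 nm against a FITC-dextran standard curve.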

Mus musculus [4] = experiment: Antiangiogenic activity in Matrigel plug implanted C57BL/6J mouse assessed as inhibition of bFGF-induced angiogenesis at 20 mg/kg, po administered 24 hrs after implantation for 4 days measured by FITC-conjugated dextran staining based fluorimetry; format: functional, organism-based; design: dose 20 mg/kg; method in brief: as §2

Row | SMILES | GI50 (MCF7) [nM] | GI50 (HCT-116) [nM] | GI50 (OVCAR-3) [nM] | GI50 (DU-145) [nM] | GI50 (MDA-MB-231) [nM] | GI50 (HOP-62) [nM] | GI50 (SF-539) [nM] | GI50 (UACC-62) [nM] | GI50 (SN12C) [nM] | GI50 [1] [nM] | further results
1 | CCc1cc2c(cc1OS(N)(=O)=O)CC[C@@H]1[C@@H]2CC[C@]2(C)/C(=C/CO)CC[C@@H]12 | 10000 | 270 | 230 |  |  | 420 | 220 | 470 | 580 | 490 | 
2 | CCc1cc2c(cc1OS(N)(=O)=O)CC[C@@H]1[C@@H]2CC[C@]2(C)[C@@H](COS(N)(=O)=O)CC[C@@H]12 |  | 38 | 19 | 290 | 430 | 61 | 56 | 22 | 309 | 85 | 
3 | CCc1cc2c(cc1O)CC[C@@H]1[C@@H]2CC[C@]2(C)[C@@H](CC#N)CC[C@@H]12 | > 100000 |  |  |  |  |  |  |  |  |  | 
4 | CCc1cc2c(cc1OS(N)(=O)=O)CC[C@@H]1[C@@H]2CC[C@]2(C)[C@@H](CO)CC[C@@H]12 |  | < 10 | < 10 | 100 | 110 | < 10 | < 10 | < 10 | < 10 | 18 | MTD [2]: 400 mg/kg
5 | COc1cc2c(cc1OS(N)(=O)=O)CC[C@@H]1[C@@H]2CC[C@]2(C)[C@@H](C/C(C)=N\O)CC[C@@H]12 |  |  |  | 2090 | 2350 |  |  |  |  |  | 
6 | CCc1cc2c(cc1O)CC[C@@H]1[C@@H]2CC[C@]2(C)/C(=C\CO)CC[C@@H]12 | 670 |  |  |  |  |  |  |  |  |  | 
7 | CCc1cc2c(cc1O)CC[C@@H]1[C@@H]2CC[C@]2(C)[C@@H](CCO)CC[C@@H]12 | 2520 |  |  |  |  |  |  |  |  |  | 
8 | CCc1cc2c(cc1OS(N)(=O)=O)CC[C@@H]1[C@@H]2CC[C@]2(C)[C@@H](OS(N)(=O)=O)CC[C@@H]12 |  |  | < 10 |  |  | < 10 | < 10 | < 10 | 28 | 18 | 
9 | CCc1cc2c(cc1OS(N)(=O)=O)CC[C@@H]1[C@@H]2CC[C@]2(C)[C@@H](CCF)CC[C@@H]12 |  | 3390 | 22900 | 780 |  | 3720 | 5250 | 3890 | 7590 | 6310 | 
10 | CCOC(=O)C[C@H]1CC[C@H]2[C@@H]3CCc4cc(O)c(CC)cc4[C@H]3CC[C@]12C | 26400 |  |  |  |  |  |  |  |  |  | 
11 | CCOC(=O)C[C@H]1CC[C@H]2[C@@H]3CCc4cc(OS(N)(=O)=O)c(CC)cc4[C@H]3CC[C@]12C | 4190 | 350 | 220 |  |  | 590 | 220 | 450 | 630 | 520 | 
12 | COc1cc2c(cc1OS(N)(=O)=O)CC[C@@H]1[C@@H]2CC[C@]2(C)[C@@H](CC(C)O)CC[C@@H]12 (some centres undefined) |  | 25 | < 10 | 140 | 140 | 48 | 23 | < 10 | 52 | 28 | 
13 | COc1cc2c(cc1OS(N)(=O)=O)CC[C@@H]1[C@@H]2CC[C@]2(C)[C@@H](CC(C)=O)CC[C@@H]12 | < 5 | < 10 | < 10 | 89 | 68 | < 10 | < 10 | < 10 | < 10 | 21 | Activity (Mus musculus [3]): Active; Activity (Mus musculus [4]): Active
14 | CCc1cc2c(cc1OS(N)(=O)=O)CC[C@@H]1[C@@H]2CC[C@]2(C)[C@@H](CC(C)=O)CC[C@@H]12 | 320 |  |  | 160 | 180 |  |  |  |  |  | 
15 | CCc1cc2c(cc1OS(N)(=O)=O)CC[C@@H]1[C@@H]2CC[C@]2(C)[C@@H](COC)CC[C@@H]12 |  | 22 | < 10 | 330 | 530 | 45 | < 10 |  | 72 | 42 | 
16 | CCc1cc2c(cc1O)CC[C@@H]1[C@@H]2CC[C@]2(C)[C@@H](COC)CC[C@@H]12 |  |  |  | 25300 | 9200 |  |  |  |  |  | 
17 | CCOC(=O)/C=C1/CC[C@H]2[C@@H]3CCc4cc(O)c(CC)cc4[C@H]3CC[C@]12C | 31100 |  |  |  |  |  |  |  |  |  | 

More lines, main results first:

Row | GI50 (MCF7) [nM] | GI50 (HCT-116) [nM] | GI50 (OVCAR-3) [nM] | GI50 (DU-145) [nM] | GI50 (MDA-MB-231) [nM] | SMILES | GI50 (HOP-62) [nM] | GI50 (SF-539) [nM] | GI50 (UACC-62) [nM] | GI50 (SN12C) [nM] | GI50 [1] [nM] | further results
18 | > 10000 |  |  |  |  | CCc1cc2c(cc1O)CC[C@@H]1[C@@H]2CC[C@]2(C)/C(=C/COC)CC[C@@H]12 |  |  |  |  |  | 
19 | 24800 |  |  |  |  | CCc1cc2c(cc1O)CC[C@@H]1[C@@H]2CC[C@]2(C)[C@@H](CCOC)CC[C@@H]12 |  |  |  |  |  | 
20 |  |  |  | 2000 |  | CCc1cc2c(cc1O)CC[C@@H]1[C@@H]2CC[C@]2(C)[C@@H](C(C)=O)CC[C@@H]12 |  |  |  |  |  | 
21 |  |  |  | 46 | 48 | COc1cc2c(cc1OS(N)(=O)=O)CC[C@@H]1[C@@H]2CC[C@]2(C)[C@@H](C(C)=O)CC[C@@H]12 |  |  |  |  |  | 
22 |  |  |  | 10100 | 6300 | CCc1cc2c(cc1O)CC[C@@H]1[C@@H]2CC[C@]2(C)[C@@H](CO)CC[C@@H]12 |  |  |  |  |  | 
23 |  |  |  | 3400 |  | CCc1cc2c(cc1O)CC[C@@H]1[C@@H]2CC[C@]2(C)[C@@H](CCF)CC[C@@H]12 |  |  |  |  |  | 
24 | 1850 |  |  |  |  | CCOC(=O)/C=C1\CC[C@H]2[C@@H]3CCc4cc(OS(N)(=O)=O)c(CC)cc4[C@H]3CC[C@]12C |  |  |  |  |  | 
25 |  | 2700 | 4070 | 3400 |  | CCc1cc2c(cc1OS(N)(=O)=O)CC[C@@H]1[C@@H]2CC[C@]2(C)[C@@H](CCOC)CC[C@@H]12 | 4900 | 5010 | 2340 | 4680 | 4570 | 
26 |  |  |  | 300 | 390 | COc1cc2c(cc1O)CC[C@@H]1[C@@H]2CC[C@]2(C)[C@@H](C(C)=O)CC[C@@H]12 |  |  |  |  |  | 
27 |  |  |  | 2400 |  | COc1cc2c(cc1O)CC[C@@H]1[C@@H]2CC[C@]2(C)[C@@H](CC(C)=O)CC[C@@H]12 |  |  |  |  |  | 
28 | 770 |  |  |  |  | CCc1cc2c(cc1O)CC[C@@H]1[C@@H]2CC[C@]2(C)/C(=C/CO)CC[C@@H]12 |  |  |  |  |  | 
29 |  | 2820 | 3470 | 1810 |  | CCc1cc2c(cc1OS(N)(=O)=O)CC[C@@H]1[C@@H]2CC[C@]2(C)[C@@H](CC(F)F)CC[C@@H]12 | 3890 | 1950 | 4900 | 5370 | 3090 | 
30 | 30600 |  |  |  |  | CCOC(=O)/C=C1\CC[C@H]2[C@@H]3CCc4cc(O)c(CC)cc4[C@H]3CC[C@]12C |  |  |  |  |  | 
31 | 26 | < 10 | < 10 | 62 | 19 | CCc1cc2c(cc1OS(N)(=O)=O)CC[C@@H]1[C@@H]2CC[C@]2(C)[C@@H](C(C)=O)CC[C@@H]12 | < 10 | < 10 | < 10 | < 10 | 15 | Activity (Mus musculus [3]): Active; Activity (Mus musculus [4]): Active
32 | 5790 |  |  | 18900 |  | CCc1cc2c(cc1O)CC[C@@H]1[C@@H]2CC[C@]2(C)[C@@H](CC(C)=O)CC[C@@H]12 |  |  |  |  |  | 
33 | < 500 | 270 | 11500 |  |  | CCc1cc2c(cc1OS(N)(=O)=O)CC[C@@H]1[C@@H]2CC[C@]2(C)[C@@H](CCO)CC[C@@H]12 | 250 | 350 | 2890 | 2450 | 1730 | 
34 |  |  |  | 60000 |  | CCc1cc2c(cc1O)CC[C@@H]1[C@@H]2CC[C@]2(C)[C@@H](CC(F)F)CC[C@@H]12 |  |  |  |  |  | 
35 | 5640 |  |  |  |  | CCc1cc2c(cc1OS(N)(=O)=O)CC[C@@H]1[C@@H]2CC[C@]2(C)[C@@H](CCOS(N)(=O)=O)CC[C@@H]12 |  |  |  |  |  | 
